# INS promoter inh: inhibitors of insulin promoter-driven GFP, primary screen, imaging, TRM-6 cells (human fetal islet line), eGFP reporter, cell count. inhibition, % at 2 µM. 130,000 compounds, 0.9% hits. reporter expression induced with tamoxifen;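 active = inhibition above the mean plus 3 SD, with well images judged a real hit on visual review, cut at about 60% in these data, passing the limit was not always enough; inconclusive = inhibition over the cutoff but images rejected on review; inactive = inhibition not above the cutoff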
# RBBP9 inhibitor: human RBBP9 inhibitors, primary screen, biochemical, fluorescence polarization, FP-Rh probe, HTS. recombinant RBBP9. 220,000 compounds, 0.2% hits. inhibition, % at 7.94 µM. Serine hydrolase RBBP9 (Homo sapiens), O75884;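 active = inhibition above the campaign mean of all tested compounds plus 3 SD, cut at about 14% in these data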;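 also: plate controls were DMSO wells with RBBP9 for no effect and wells lacking RBBP9 protein for full effect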
# Target sequence (O75884 whole entry, looked up): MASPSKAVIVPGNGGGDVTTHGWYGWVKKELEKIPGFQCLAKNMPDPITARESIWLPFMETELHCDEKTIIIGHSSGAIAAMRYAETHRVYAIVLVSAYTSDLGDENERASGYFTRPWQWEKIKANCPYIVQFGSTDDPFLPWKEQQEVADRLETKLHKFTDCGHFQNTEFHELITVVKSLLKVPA
#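 Test system – recombinant human RBBP9 · Input – RBBP9 2.5 µM in dispensing solution, pre-mixing · Medium – Tris buffer pH 8.0, NaCl, Pluronic · Schedule – preincubation 30 min plus labeling 45 min at 25 °C · Measured by – fluorescence polarization · Measure – % inhibition · Controls – DMSO and no-protein wells · Replicates – one well per compound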
# Wee1 degr inh: Wee1 degradation inhibitors, primary screen, cell-based, HeLa, Wee1K328M-luciferase, luminescence. Wee1-like protein kinase (Homo sapiens), P30291. HeLa Luc-Wee1K328M stability; 100% = proteasome inhibitor MG132 effect. reporter increase, % at 5 µM. 220,000 compounds, 1.2% hits. AID 1321, 2008;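 active = activation above the mean of all tested compounds plus 3 SD, set per screening run, cut at about 8.8% in these data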;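 also: cells exposed to compound for 20 h before luminescence read; 0% = DMSO alone and 100% = MG132 at 30 µM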
# Hsp70 activator: Hsp70 transcriptional activators, primary screen, cell-based, HeLa, Hsp70 promoter luciferase, luminescence, 10 µM; activation, % at 10 µM; 200,000 compounds, 0.04% hits; HeLa Hsp70 promoter luciferase reporter; scaled: vehicle 0, proteasome-inhibitor control 100%; AID 1203, 2008;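 active = activation above the mean across all tested compounds plus 3 SD, cutoff set per campaign, cut at about 5.5% in these data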;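 also: 100% = MG132 at 30 µM as the positive control and 0% = DMSO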
# Mdm2 ligase inh: MDM2-luciferase reporter signal enhancers, primary screen, MDM2 E3 ligase inhibitor project, cell-based, luminescence, 1536-well; AID 1230, 2008; 210,000 compounds, 0.11% hits; signal enhancement, % at 5 µM; cell-based MDM2 ubiquitination luciferase reporter, 2 h; 0 = plate control, 100 = twice control, blank-subtracted;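 active = signal enhancement of 30% or more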;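 also: luminescence tracks abundance of the self-degrading MDM2-luciferase fusion protein; higher signal means inhibition of MDM2 E3 ligase activity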
# Target sequence (Q00987 whole entry, looked up, the tested form may be a part): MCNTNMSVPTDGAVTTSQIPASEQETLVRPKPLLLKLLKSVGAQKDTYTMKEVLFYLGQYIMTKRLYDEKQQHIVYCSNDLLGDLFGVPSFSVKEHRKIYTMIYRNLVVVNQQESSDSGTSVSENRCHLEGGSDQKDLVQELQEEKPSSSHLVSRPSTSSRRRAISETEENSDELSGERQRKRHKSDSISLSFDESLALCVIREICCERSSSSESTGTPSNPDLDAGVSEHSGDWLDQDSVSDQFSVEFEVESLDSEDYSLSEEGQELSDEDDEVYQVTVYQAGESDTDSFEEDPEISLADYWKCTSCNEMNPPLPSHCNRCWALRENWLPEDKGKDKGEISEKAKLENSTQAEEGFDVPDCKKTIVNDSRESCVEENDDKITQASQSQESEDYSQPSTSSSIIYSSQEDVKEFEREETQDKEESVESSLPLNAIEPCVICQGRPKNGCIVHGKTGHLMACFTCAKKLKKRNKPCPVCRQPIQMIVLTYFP
#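 Test system: stable mammalian line carrying autodegrading MDM2–luciferase fusion reporter; quantity: 2000 cells in each well; times: 4 h cell settling then 2 h compound exposure, 37 °C; detection: luminescence with SteadyLite reagent, 15 min at room temperature; evaluation: percent signal gain over controls, blank-subtracted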
# Insulin prom up: insulin promoter activators in MIN6 cells, imaging, high-content screening, mouse beta cells; 190,000 compounds, 0.3% hits; MIN6 insulin promoter-GFP reporter; hits give high values; z-score at 5 µM;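 active = z-score above 3 at 5 µM with at least 500 cells counted in the well; inconclusive = wells under 500 cells, flagged as cytotoxic or low count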
# * hit, by the source's call; u = inconclusive; x = no result shown. The list is not random: actives were taken first. Their share in the collection is about 2.2%.
SMILES,INS promoter inh,RBBP9 inhibitor,Wee1 degr inh,Hsp70 activator,Mdm2 ligase inh,Insulin prom up
CN(CCc1ccccn1)c1ncnc2[nH]ncc12,75.0*,2.3,-1.7,0.0,2.6,0.16
CCOC(=O)c1c(-c2ccc(F)cc2)csc1/N=C/N(C)C,-75.0,-6.9,0.7,-0.1,-5.2,-1
O=C(c1ccc(COc2ccc3ccccc3c2)o1)N1N=C(C(F)F)CC1(O)C(F)F (stereo not given),-31.4,-1.7,-1.0,-0.3,-8.1,x
COC(=O)c1c(NC(=O)CC2Nc3cc(C)c(C)cc3NC2=O)sc(C)c1C (stereo not given),x,-4.0,0.2,-0.5,2.8,6.44*
N=C(N)N=Nc1c(O)[nH]c2ccc(Br)cc12,0.0,-4.9,0.5,-0.3,-30.2,0.02
Cc1ccsc1C(=O)OCC(=O)NC1CCS(=O)(=O)C1 (stereo not given),-45.0,-6.7,-0.3,-0.1,-10.7,x
c1ccc2c(c1)NC(c1ccncc1)n1c-2nc2ccccc21 (stereo not given),77.8*,-4.1,-2.1,-0.4,-7.7,x
CN(/N=C/c1ccncc1)c1cnc2ccccc2n1,63.0,1.4,10.0*,0.1,-21.2,-0.86
O=C(O)c1ccccc1Sc1c([N+](=O)[O-])cc(C(F)(F)F)cc1[N+](=O)[O-],72.7*,-5.2,-0.8,-0.3,-5.2,-0.66
CC(C)c1ccc2[nH]c(O)c(N=NC(=O)c3cccc(S(=O)(=O)Nc4cccc(Cl)c4)c3)c2c1,x,5.7,10.6*,x,x,0.5
CCCCCCN1C2=NCCN2c2ccccc21,83.6*,-7.0,-3.0,0.0,-12.4,-0.49
COC(=O)c1cc(-c2ccc(Cl)cc2Cl)n[nH]1,77.8*,-5.8,1.4,0.3,-86.4,-0.27
CCOc1ccc(C(=O)NC2=NCCS2)cc1,83.3*,-4.6,4.9,0.2,-8.4,-0.54
Cc1ccc(C(=O)COC(=O)c2cnccn2)cc1,x,-4.2,-0.3,-0.2,-14.5,x
CCOc1ccc2[nH]c(=O)c(CN(CCc3ccccc3)C(=O)N3CCOCC3)cc2c1,26.7,1.9,-0.1,-0.2,-10.6,5.49*
CC(=O)Nc1ccc(NS(=O)(=O)c2ccc(Cl)c(C(=O)O)c2)cc1,79.2*,-0.1,1.8,0.2,2.8,0.34
O=C1Nc2ccccc2N(O)N1c1ccc(S(=O)(=O)N2CCCCCC2)cc1,-7.7,-10.8,9.7*,-0.2,-5.8,0.06
COc1ccc(C)cc1NC(=O)C(OC(=O)CNC(=O)c1cc(C)cc(C)c1)c1ccccc1 (stereo not given),x,3.0,1.7,-0.3,67.2*,0.05
CCOc1cc(-n2nc(C)c(C#N)c2N)nc(SC)n1,76.5*,-6.0,-1.5,0.0,-4.8,x
NS(=O)(=O)c1ccc(CCNC(=O)CSc2nc3ccsc3c(=O)n2C2CC2)cc1,48.4,-9.3,0.3,-0.3,3.4,-0.05
CCCCN(C(=O)COc1ccc(C)cc1OC)c1c(N)n(CCC)c(=O)[nH]c1=O,x,-8.5,4.7,x,x,0.09
COc1ccc(OC)c(Cc2nnc(CCC(=O)NCc3nc4ccccc4s3)o2)c1,x,-3.9,-3.4,-0.2,-11.5,-0.9
O=[N+]([O-])c1cccc(-c2cn3nc(-c4ccccc4)c(-c4ccccc4)nc3n2)c1,x,-16.3,2.5,x,-7.8,-0.15
CC(=C/C(=O)O)/C=C/c1ccc([N+](=O)[O-])cc1,x,-0.7,11.1*,-0.3,-4.4,2.46
Cc1cc(C(=O)O)ccc1N/C=C1\CCCC(C)C1=O (stereo not given),34.4,0.3,-1.7,-0.1,-50.4,-0.21
SMILES,INS promoter inh,RBBP9 inhibitor,Wee1 degr inh,Hsp70 activator,Mdm2 ligase inh,Insulin prom up
CCOC(=O)COc1cccc2c(=O)n(CC(=O)NCCc3ccc(OC)c(OC)c3)ccc12,20.0,-8.6,-1.2,-0.2,x,3.56*
COC(=O)CSC1=C(C#N)C(=O)NC(c2ccccc2)S1 (stereo not given),-11.1,-1.0,-1.1,-0.4,39.6*,-0.27
CCCn1c(SCC(=O)Nc2nc(C)cs2)nnc1-c1cccnc1,75.0*,-5.8,-1.9,0.2,-14.3,x
O=C(CNC(=O)c1ccc2c(c1)OCCO2)N/N=C/c1ccc(O)cc1O,x,-2.3,-1.2,-0.4,-7.5,0.06
COc1cccc(CC(NC(C)=O)C(=O)NC2CCN(S(=O)(=O)c3ccc(F)cc3)CC2)c1OC (stereo not given),-12.5,-9.2,5.1,-0.1,10.2,-0.1
C=CCc1ccc(OCC(O)CO)c(OC)c1 (stereo not given),-54.8,-0.8,0.1,-0.6,-5.9,-0.36
Cc1csc(NC(=O)Nc2ccc(Cl)cc2)n1,-4.3,-7.9,8.9*,-0.1,1.3,-0.73
Cc1ccc(C)c2[nH]c(=O)c(CN(Cc3nnnn3C3CCCCC3)CC3CCCO3)cc12 (stereo not given),x,7.9,9.8*,0.1,-16.8,-1.26
O=C(/C=C/c1ccccc1)Nc1ccc(N2CCCCC2)cc1,x,0.4,9.0*,0.0,4.5,-0.19
CCc1ccccc1NC(=O)c1cccc(NC(=O)/C=C/c2ccco2)c1,x,-9.5,0.7,0.7,-10.8,-1.36
CC(=O)Nc1ccc(S(=O)(=O)N2CCN(C)CC2)cc1,59.3,2.4,-0.6,-0.2,-35.8,-0.17
Fc1ccc(C2NCCn3cccc32)cc1 (stereo not given),21.6,2.1,1.0,0.0,12.0,3.94*
CCCCn1cnc2c([nH]c3ccccc32)c1=O,81.6*,-2.7,0.9,0.2,-6.9,-0.69
Cc1cc(Cl)ccc1Oc1nc(-c2ccc(F)cc2)ccc1C#N,x,-9.2,-2.7,-0.2,-3.7,0.2
CC(C)(C)NC(=O)C(=O)NCc1ccccn1,x,-6.5,1.9,-0.2,5.5,-0.08
CC(=O)N(C)C1(c2nnnn2CCOC(=O)Nc2cccc3ccccc23)CCCC1,11.8,1.7,-1.3,-0.3,15.2,0.02
O=C(Nn1c(-c2ccc(Br)cc2)nc2ccccc2c1=O)c1cccnc1,77.8*,-10.6,4.8,-0.3,-14.4,-0.37
CCCCN(C(C)=O)c1c(N)n(CCC)c(=O)n(CC(=O)Nc2cc(Cl)cc(Cl)c2)c1=O,x,-3.5,11.9*,-0.1,4.9,-0.74
CC(=O)Nc1ccc(NC(=O)/C=C/c2ccc3c(c2)OCO3)cc1,-14.3,-9.4,0.1,-0.1,-4.2,-0.05
CCC(=O)Nc1ccc(-c2nnc(-c3ccccc3)o2)cc1,x,-9.8,6.2,0.1,-56.5,-0.33
CCCN1C(=O)S/C(=C\c2ccc(N3CCOCC3)o2)C1=O,x,-3.7,1.2,0.0,1.2,x
O=[n+]1cc(-c2ccccc2)n([O-])c2c1CCC2,7.1,-8.3,9.7*,-0.3,-0.5,0.13
Cc1ccc(Nc2nc3ccccc3c(=O)s2)cc1C,8.3,-4.9,10.0*,-0.3,-2.3,0.61
